ChEMBL document CHEMBL5143669, “Stapled peptides as scaffolds for developing radiotracers for intracellular targets: Preliminary evaluation of a radioiodinated MDM2-binding stapled peptide in the SJSA-1 osteosarcoma model” (Bioorg Med Chem Lett, 2022)

Key:
[1] = Drug uptake in MDM2-amplified human SJSA-1 cells expressing wild type p53 at 5 to 50 uM incubated for 1 hr; type: ADME, cell-based; conditions: sjsa-1, 1 h, dose 5-50 µM
In short: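 SJSA-1 cells (MDM2-amplified, wild-type p53) in 24-well plates were incubated 1 h with 125I-labeled peptide in serum-free RPMI-1640, with or without unlabeled parent peptide (5–50 μM) for blocking. They were then washed three times with PBS and lysed; retained activity was normalized to well protein (%/mg protein). Triplicates, mean ± SD.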

[2] = Biodistribution in Brain of athymic mouse xenografted with human SJSA-1 cells at 166.5 kBq, iv after 2 hrs by automated gamma counting method; type: ADME, organism-based; conditions: in vivo
In short: (§1)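 125I-labeled peptide (166.5 kBq in 100 μL) was injected via tail vein into athymic mice bearing flank SJSA-1 xenografts, n = 5 per time point. Tumors, blood and major organs were gamma-counted at 0.5, 2, 6 and 24 h post-injection. Values are %ID/g.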

[3] = Biodistribution in Lung of athymic mouse xenografted with human SJSA-1 cells at 166.5 kBq, iv after 24 hrs by automated gamma counting method; type: ADME, organism-based; conditions: in vivo; in short: as §1
[4] = Stability in human serum assessed as intact peptide level at 37 degC incubated for 72 hrs by RP-HPLC analysis; type: ADME, cell-free; conditions: read-out: Drug uptake
In short: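 125I-labeled peptide was incubated in human serum at 37 °C for up to 72 h. Aliquots were run by RP-HPLC (RP-18 column, ethanol/0.05 M sodium acetate pH 5.5 gradient, 1 mL/min), and intact peptide was expressed as percentage of injected activity.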

[5] = Biodistribution in Large intestine of athymic mouse xenografted with human SJSA-1 cells at 166.5 kBq, iv after 30 mins by automated gamma counting method; type: ADME, organism-based; conditions: in vivo, 0.5 h; in short: as §1
[6] = Biodistribution in Liver of athymic mouse xenografted with human SJSA-1 cells at 166.5 kBq, iv after 30 mins by automated gamma counting method; type: ADME, organism-based; conditions: in vivo, 0.5 h; in short: as §1
[7] = Biodistribution in Blood of athymic mouse xenografted with human SJSA-1 cells at 166.5 kBq, iv after 6 hrs by automated gamma counting method; type: ADME, organism-based; conditions: in vivo; in short: as §1
[8] = Biodistribution in Spleen of athymic mouse xenografted with human SJSA-1 cells at 166.5 kBq, iv after 6 hrs by automated gamma counting method; type: ADME, organism-based; conditions: in vivo; in short: as §1
[9] = Drug uptake in MDM2-amplified human SJSA-1 cells expressing wild type p53 assessed as initially bound radioactivity incubated for 2 hrs subsequently re-incubating the cells with fresh medium for up to 2 hrs; type: ADME, cell-based; conditions: sjsa-1, 2 h
In short: (§2)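 SJSA-1 cells were loaded with 125I-labeled peptide for 1 h, then reincubated in fresh medium for 0.5–2 h. Cell-retained activity and cumulative release into the supernatant were expressed as percentage of initially bound activity.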

[10] = Drug uptake in MDM2-amplified human SJSA-1 cells expressing wild type p53 at 5 to 50 uM incubated for 60 mins; type: ADME, cell-based; conditions: sjsa-1, 1 h, dose 5-50 µM
In short: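 For uptake kinetics, SJSA-1 cells in serum-free RPMI-1640 were incubated 30–120 min with 125I-labeled peptide, with or without 50 μM unlabeled parent peptide. Cells were washed with PBS and lysed, and uptake was normalized to protein (%/mg protein). Triplicates, mean ± SD.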

[11] = Biodistribution in Large intestine of athymic mouse xenografted with human SJSA-1 cells at 166.5 kBq, iv after 2 hrs by automated gamma counting method; type: ADME, organism-based; conditions: in vivo; in short: as §1
[12] = Biodistribution in Skin of athymic mouse xenografted with human SJSA-1 cells at 166.5 kBq, iv after 2 hrs by automated gamma counting method; type: ADME, organism-based, Skin of body; conditions: in vivo; in short: as §1
[13] = Drug uptake in MDM2-amplified human SJSA-1 cells expressing wild type p53 assessed as initially bound radioactivity incubated for 1.5 hrs subsequently re-incubating the cells with fresh medium for up to 2 hrs; type: ADME, cell-based; conditions: sjsa-1, 1.5 h; in short: as §2
[14] = Biodistribution in Lung of athymic mouse xenografted with human SJSA-1 cells at 166.5 kBq, iv after 6 hrs by automated gamma counting method; type: ADME, organism-based; conditions: in vivo; in short: as §1
[15] = Biodistribution in Tumor of athymic mouse xenografted with human SJSA-1 cells at 166.5 kBq, iv after 30 mins by automated gamma counting method; type: ADME, organism-based, Neoplasm; conditions: in vivo, 0.5 h
In short: (§3)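 Athymic mice bearing flank SJSA-1 xenografts received 125I-SIB-labeled peptide (166.5 kBq, 100 μL) by tail vein; groups of five per time point. Tumor, blood and organs were taken at 0.5–24 h and counted by gamma counter; values expressed as %ID/g.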

[16] = Biodistribution in Skin of athymic mouse xenografted with human SJSA-1 cells at 166.5 kBq, iv after 6 hrs by automated gamma counting method; type: ADME, organism-based, Skin of body; conditions: in vivo; in short: as §1
[17] = Lipophilicity, logD of the compound using n-octanol and phosphate-buffered saline at pH 7.4 by the shake flask method; type: physicochemical
In short: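 Shake-flask partition of the 125I-labeled peptide between n-octanol and PBS pH 7.4; logD from n = 4.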

[18] = Biodistribution in Liver of athymic mouse xenografted with human SJSA-1 cells at 166.5 kBq, iv after 6 hrs by automated gamma counting method; type: ADME, organism-based; conditions: in vivo; in short: as §1
[19] = Biodistribution in Brain of athymic mouse xenografted with human SJSA-1 cells at 166.5 kBq, iv after 30 mins by automated gamma counting method; type: ADME, organism-based; conditions: in vivo, 0.5 h; in short: as §1
[20] = Biodistribution in Skin of athymic mouse xenografted with human SJSA-1 cells at 166.5 kBq, iv after 30 mins by automated gamma counting method; type: ADME, organism-based, Skin of body; conditions: in vivo, 0.5 h; in short: as §1
[21] = Biodistribution in Kidney of athymic mouse xenografted with human SJSA-1 cells at 166.5 kBq, iv after 2 hrs by automated gamma counting method; type: ADME, organism-based; conditions: in vivo; in short: as §1
[22] = Biodistribution in Kidney of athymic mouse xenografted with human SJSA-1 cells at 166.5 kBq, iv after 24 hrs by automated gamma counting method; type: ADME, organism-based; conditions: in vivo; in short: as §1
[23] = Biodistribution in Blood of athymic mouse xenografted with human SJSA-1 cells at 166.5 kBq, iv after 30 mins by automated gamma counting method; type: ADME, organism-based; conditions: in vivo, 0.5 h; in short: as §1
[24] = Biodistribution in Small intestine of athymic mouse xenografted with human SJSA-1 cells at 166.5 kBq, iv after 2 hrs by automated gamma counting method; type: ADME, organism-based; conditions: in vivo; in short: as §1
[25] = Biodistribution in Brain of athymic mouse xenografted with human SJSA-1 cells at 166.5 kBq, iv after 6 hrs by automated gamma counting method; type: ADME, organism-based; conditions: in vivo; in short: as §1
[26] = Drug uptake in MDM2-amplified human SJSA-1 cells expressing wild type p53 assessed as initially bound radioactivity incubated for 0.5 hrs subsequently re-incubating the cells with fresh medium for up to 2 hrs; type: ADME, cell-based; conditions: sjsa-1, 0.5 h; in short: as §2
[27] = Biodistribution in Bone of athymic mouse xenografted with human SJSA-1 cells at 166.5 kBq, iv after 24 hrs by automated gamma counting method; type: ADME, organism-based, Bone element; conditions: in vivo; in short: as §1
[28] = Biodistribution in Large intestine of athymic mouse xenografted with human SJSA-1 cells at 166.5 kBq, iv after 24 hrs by automated gamma counting method; type: ADME, organism-based; conditions: in vivo; in short: as §1
[29] = Biodistribution in Thyroid of athymic mouse xenografted with human SJSA-1 cells at 166.5 kBq, iv after 24 hrs by automated gamma counting method; type: ADME, organism-based, Thyroid gland; conditions: in vivo; in short: as §3
[30] = Biodistribution in Heart of athymic mouse xenografted with human SJSA-1 cells at 166.5 kBq, iv after 30 mins by automated gamma counting method; type: ADME, organism-based; conditions: in vivo, 0.5 h; in short: as §1
[31] = Biodistribution in Spleen of athymic mouse xenografted with human SJSA-1 cells at 166.5 kBq, iv after 30 mins by automated gamma counting method; type: ADME, organism-based; conditions: in vivo, 0.5 h; in short: as §1

- Drug uptake [1]: 12.4%
- Drug uptake [2]: 0.25 % ID/g
- Drug uptake [3]: 0.33 % ID/g
- remaining at 72 h [4]: 96%
- Drug uptake [5]: 0.06 % ID/g
- Drug uptake [6]: 13.52 % ID/g
- Drug uptake [7]: 5.12 % ID/g
- Drug uptake [8]: 1.99 % ID/g
- Drug uptake [9]: 62%
- Drug uptake [10]: 142 %/mg protein
- Drug uptake [11]: 0.24 % ID/g
- Drug uptake [12]: 0.88 % ID/g
- Drug uptake [13]: 66.4%
- Drug uptake [14]: 2.49 % ID/g
- Drug uptake [15]: 1.8 % ID/g
- Drug uptake [16]: 1.22 % ID/g
- logD [17]: 1.45
- Drug uptake [18]: 11.41 % ID/g
- Drug uptake [19]: 0.24 % ID/g
- Drug uptake [20]: 0.57 % ID/g
- Drug uptake [21]: 2.54 % ID/g
- Drug uptake [22]: 0.63 % ID/g
- Drug uptake [23]: 8.33 % ID/g
- Drug uptake [24]: 2.17 % ID/g
- Drug uptake [25]: 0.2 % ID/g
- Drug uptake [26]: 83.1%
- Drug uptake [27]: 0.16 % ID/g
- Drug uptake [28]: 1.87 % ID/g
- Drug uptake [29]: 0.27 % ID/g
- Drug uptake [30]: 2.52 % ID/g
- Drug uptake [31]: 1.29 % ID/g
SMILES: CC(=O)NC(CCCCNC(=O)c1cccc([125I])c1)C(=O)NCCCCCC(=O)N[C@H](C(=O)N[C@@H](CO)C(=O)N[C@@H](Cc1ccccc1)C(=O)N[C@@]1(C)CCCCCC/C=C/CCC[C@@](C)(C(=O)N[C@@H](CCC(=O)O)C(=O)N[C@@H](CC(N)=O)C(=O)N[C@@H](Cc2ccccc2)C(N)=O)NC(=O)[C@H](CC(C)C)NC(=O)[C@H](CC(C)C)NC(=O)[C@H](C)NC(=O)[C@H](Cc2c[nH]c3ccccc23)NC(=O)[C@H](Cc2ccc(O)cc2)NC(=O)[C@H](CCC(=O)O)NC1=O)[C@@H](C)O (stereo partly specified)
